# Measured values taken from ChEMBL document CHEMBL4428062, “Human Toll-like Receptor (TLR) 8-Specific Agonistic Activity in Substituted Pyrimidine-2,4-diamines” (J Med Chem, 2016).
# Calls of active or inactive are those of the source. The calls are words filed in the database; no cut-off is given here.
# Key:
# [1] = target: Toll-like receptor 4 (Homo sapiens) (UniProt O00206); test: Agonist activity at human TLR4 expressed in HEK293 cells assessed as induction of NF-kappaB activity by secreted alkaline phosphatase reporter gene assay; format: cell-based
# Outline: (§1)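 HEK293 reporter lines stably co-transfected with the respective human TLR and an NF-κB/AP-1-driven secreted alkaline phosphatase gene, kept in selection medium. About 10^5 cells/ml were incubated with graded concentrations of stimuli. Supernatant sAP was read spectrophotometrically at 620 nm using a chromogenic substrate in detection medium. EC50 was taken as the arithmetic mean of quadruplicate samples.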
# [2] = target: Toll-like receptor 2 (Homo sapiens) (UniProt O60603); test: Agonist activity at human TLR2 expressed in HEK293 cells assessed as induction of NF-kappaB activity by secreted alkaline phosphatase reporter gene assay; format: cell-based; outline: as §1
# [3] = target: T1, Toll-like receptor 8 (Homo sapiens) (UniProt Q9NR97); test: Agonist activity at TLR8 in human PBMC assessed as induction of IL-1beta levels after 16 hrs by immunoassay
# T1 sequence (whole entry): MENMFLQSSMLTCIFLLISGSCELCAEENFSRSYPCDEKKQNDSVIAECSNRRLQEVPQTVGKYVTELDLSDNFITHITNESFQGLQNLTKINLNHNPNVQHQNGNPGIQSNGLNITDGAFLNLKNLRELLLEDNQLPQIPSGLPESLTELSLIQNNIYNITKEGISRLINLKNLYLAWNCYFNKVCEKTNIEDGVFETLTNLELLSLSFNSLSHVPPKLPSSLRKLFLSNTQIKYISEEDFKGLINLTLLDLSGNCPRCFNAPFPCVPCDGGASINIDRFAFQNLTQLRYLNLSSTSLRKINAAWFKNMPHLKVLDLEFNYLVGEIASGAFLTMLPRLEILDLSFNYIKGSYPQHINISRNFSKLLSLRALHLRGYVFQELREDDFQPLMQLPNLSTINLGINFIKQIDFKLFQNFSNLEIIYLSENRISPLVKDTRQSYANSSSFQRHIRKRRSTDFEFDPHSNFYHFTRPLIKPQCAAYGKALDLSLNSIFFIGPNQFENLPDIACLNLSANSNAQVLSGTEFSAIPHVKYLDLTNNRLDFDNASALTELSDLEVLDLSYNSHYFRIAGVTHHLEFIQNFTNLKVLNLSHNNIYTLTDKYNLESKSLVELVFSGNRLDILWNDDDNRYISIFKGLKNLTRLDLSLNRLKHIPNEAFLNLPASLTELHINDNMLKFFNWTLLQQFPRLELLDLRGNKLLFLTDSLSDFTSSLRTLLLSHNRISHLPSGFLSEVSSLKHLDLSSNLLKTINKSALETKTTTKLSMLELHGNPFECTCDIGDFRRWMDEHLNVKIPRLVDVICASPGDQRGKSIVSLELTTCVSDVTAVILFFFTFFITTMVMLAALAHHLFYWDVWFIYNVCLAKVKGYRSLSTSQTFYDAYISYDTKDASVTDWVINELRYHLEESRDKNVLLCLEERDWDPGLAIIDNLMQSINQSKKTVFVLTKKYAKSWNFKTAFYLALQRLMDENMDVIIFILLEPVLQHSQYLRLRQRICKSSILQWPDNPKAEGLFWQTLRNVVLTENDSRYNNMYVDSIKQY
# Outline: (§2)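 Freshly isolated human PBMC from venipuncture blood (informed consent), 10^5 cells/well, stimulated 16 h with graded concentrations of compound. Supernatants collected by centrifugation and cytokines quantified in duplicate with a multiplexed cytokine/chemokine magnetic bead array.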
# [4] = target: T1, Toll-like receptor 8 (Homo sapiens); test: Agonist activity at TLR8 in human PBMC assessed as induction of IL-6 levels after 16 hrs by immunoassay; outline: as §2
# [5] = target: Toll-like receptor 5 (Homo sapiens) (UniProt O60602); test: Agonist activity at human TLR5 expressed in HEK293 cells assessed as induction of NF-kappaB activity by secreted alkaline phosphatase reporter gene assay; format: cell-based; outline: as §1
# Toll-like receptor 8 = target: T2, Toll-like receptor 8 (Homo sapiens, UniProt Q9NR97); test: Agonist activity at human TLR8 expressed in HEK293 cells assessed as induction of NF-kappaB activity by secreted alkaline phosphatase reporter gene assay; format: cell-based; outline: as §1
# T2 sequence (Q9NR97 whole entry): T1 sequence (whole entry)
# [6] = target: T1, Toll-like receptor 8 (Homo sapiens); test: Agonist activity at TLR8 in human PBMC assessed as increase in TNF-alpha production after 16 hrs by immunoassay; outline: as §2
# [7] = target: T1, Toll-like receptor 8 (Homo sapiens); test: Agonist activity at TLR8 in human PBMC assessed as Th1-biased stimulatory activity measured as IL-12 release after 16 hrs by immunoassay; outline: as §2
# [8] = target: T1, Toll-like receptor 8 (Homo sapiens); test: Agonist activity at TLR8 in human PBMC assessed as induction of IL-8 levels after 16 hrs by immunoassay; outline: as §2
# [9] = target: T1, Toll-like receptor 8 (Homo sapiens); test: Agonist activity at TLR8 in human monocytes assessed as upregulation of CD80 after 16 hrs by flow cytometry; format: cell-based
# Outline: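 Heparin-anticoagulated healthy-donor whole blood added to serial compound dilutions, 37 °C for 16 h, DMSO negative control. Stained with CD14-FITC, CD40-APC, CD80-PE-Cy7 and CD86-V450 (2.5 µg each, 4 °C, dark, 60 min). Erythrocytes lysed, leukocytes fixed, washed, then flow cytometry on 200,000 gated events. Monocytes gated as CD14+, CD80 read as MFI, means of duplicates.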
# Chain of Toll-like receptor 4 (Homo sapiens) (O00206 whole entry): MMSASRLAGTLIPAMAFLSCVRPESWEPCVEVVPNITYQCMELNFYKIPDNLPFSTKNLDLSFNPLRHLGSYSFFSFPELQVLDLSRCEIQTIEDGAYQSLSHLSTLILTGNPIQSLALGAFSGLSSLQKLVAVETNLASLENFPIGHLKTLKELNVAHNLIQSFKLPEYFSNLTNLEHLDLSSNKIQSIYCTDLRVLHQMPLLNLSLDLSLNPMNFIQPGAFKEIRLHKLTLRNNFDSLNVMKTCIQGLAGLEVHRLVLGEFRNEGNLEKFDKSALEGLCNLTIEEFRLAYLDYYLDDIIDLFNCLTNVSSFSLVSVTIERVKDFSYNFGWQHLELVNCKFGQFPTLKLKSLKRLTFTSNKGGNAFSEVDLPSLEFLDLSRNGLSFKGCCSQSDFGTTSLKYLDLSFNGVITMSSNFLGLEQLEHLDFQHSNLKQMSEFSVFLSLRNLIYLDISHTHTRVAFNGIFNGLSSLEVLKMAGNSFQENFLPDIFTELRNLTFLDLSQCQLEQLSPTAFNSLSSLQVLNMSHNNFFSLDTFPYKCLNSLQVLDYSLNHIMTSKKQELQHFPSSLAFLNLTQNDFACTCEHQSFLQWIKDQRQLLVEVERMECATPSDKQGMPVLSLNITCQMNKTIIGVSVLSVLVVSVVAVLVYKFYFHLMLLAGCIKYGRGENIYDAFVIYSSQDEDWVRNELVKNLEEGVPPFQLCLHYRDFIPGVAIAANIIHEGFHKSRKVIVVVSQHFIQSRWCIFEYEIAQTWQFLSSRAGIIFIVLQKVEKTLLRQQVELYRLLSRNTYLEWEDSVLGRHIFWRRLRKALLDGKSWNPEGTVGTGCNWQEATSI
# Chain of Toll-like receptor 2 (Homo sapiens) (O60603 whole entry): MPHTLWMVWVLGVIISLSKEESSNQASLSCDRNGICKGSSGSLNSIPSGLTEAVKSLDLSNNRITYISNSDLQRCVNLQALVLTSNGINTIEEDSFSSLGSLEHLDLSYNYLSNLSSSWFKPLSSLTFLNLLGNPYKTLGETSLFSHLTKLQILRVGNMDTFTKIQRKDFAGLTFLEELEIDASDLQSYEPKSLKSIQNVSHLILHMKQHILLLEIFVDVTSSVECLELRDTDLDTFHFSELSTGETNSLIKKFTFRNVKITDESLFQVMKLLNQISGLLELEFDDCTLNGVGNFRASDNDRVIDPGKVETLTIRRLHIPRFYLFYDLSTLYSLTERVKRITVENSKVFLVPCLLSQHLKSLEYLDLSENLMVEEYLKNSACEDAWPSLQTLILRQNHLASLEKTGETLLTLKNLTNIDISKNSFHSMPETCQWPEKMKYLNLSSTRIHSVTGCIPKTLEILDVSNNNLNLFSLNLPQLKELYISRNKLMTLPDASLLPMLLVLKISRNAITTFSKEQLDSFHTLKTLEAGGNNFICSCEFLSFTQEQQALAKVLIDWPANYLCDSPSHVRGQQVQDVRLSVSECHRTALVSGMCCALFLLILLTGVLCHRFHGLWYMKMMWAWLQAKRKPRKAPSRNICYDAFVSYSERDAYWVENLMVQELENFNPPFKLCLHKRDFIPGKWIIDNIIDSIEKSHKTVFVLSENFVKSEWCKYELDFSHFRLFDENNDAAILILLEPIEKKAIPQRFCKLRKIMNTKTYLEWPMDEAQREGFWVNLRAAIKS
# Chain of Toll-like receptor 5 (Homo sapiens) (O60602 whole entry): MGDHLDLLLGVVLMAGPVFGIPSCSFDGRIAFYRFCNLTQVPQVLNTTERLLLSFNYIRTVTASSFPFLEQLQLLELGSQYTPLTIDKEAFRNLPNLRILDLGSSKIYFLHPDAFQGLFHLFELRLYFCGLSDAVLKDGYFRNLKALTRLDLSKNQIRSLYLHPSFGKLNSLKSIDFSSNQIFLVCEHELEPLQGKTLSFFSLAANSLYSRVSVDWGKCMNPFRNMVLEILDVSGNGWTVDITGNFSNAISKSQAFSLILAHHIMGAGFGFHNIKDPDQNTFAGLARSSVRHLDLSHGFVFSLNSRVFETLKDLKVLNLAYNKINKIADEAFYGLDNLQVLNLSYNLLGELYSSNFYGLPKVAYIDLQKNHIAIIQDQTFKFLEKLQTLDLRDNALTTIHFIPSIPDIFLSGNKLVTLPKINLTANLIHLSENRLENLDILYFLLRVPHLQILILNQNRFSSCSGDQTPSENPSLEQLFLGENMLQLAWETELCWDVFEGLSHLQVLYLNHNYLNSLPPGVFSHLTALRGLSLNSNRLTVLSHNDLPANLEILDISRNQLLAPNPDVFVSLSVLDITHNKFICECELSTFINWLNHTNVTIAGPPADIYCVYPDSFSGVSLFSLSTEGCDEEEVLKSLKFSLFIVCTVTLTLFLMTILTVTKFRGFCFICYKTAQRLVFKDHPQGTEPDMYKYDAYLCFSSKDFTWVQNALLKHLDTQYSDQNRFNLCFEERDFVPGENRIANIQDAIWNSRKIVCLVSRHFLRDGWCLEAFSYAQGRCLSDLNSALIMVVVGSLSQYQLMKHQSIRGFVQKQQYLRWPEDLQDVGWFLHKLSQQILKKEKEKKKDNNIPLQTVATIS
SMILES,Activity [1],Activity [2],Activity [3],Activity [4],Activity [5],EC50 (Toll-like receptor 8) [µM],Activity [6],Activity [7],Activity [8],Activity [9] [µM]
CCCCNc1cc(-c2ccccc2)nc(N)n1,inactive,inactive,inactive,inactive,inactive,6.7,inactive,inactive,inactive,–
CCCCNc1nc(N)nc(C)c1I,inactive,inactive,Active,Active,inactive,1.64,Active,Active,Active,5
CCCCNc1nc(N)nc(C)c1CCCCN,inactive,inactive,inactive,inactive,inactive,0.3,–,Active,inactive,1.5
CCCCNc1nc(N)nc(-c2ccccc2)c1CCCCN,inactive,inactive,inactive,inactive,inactive,–,inactive,inactive,inactive,–
CCCCCn1c(N)nc2c(C)cccc21,inactive,inactive,Active,Active,inactive,1.8,Active,–,Active,14
